Source: ChEMBL document CHEMBL1144140, “Diterpenes from the fruits of Vitex rotundifolia” (J Nat Prod, 1999)
Calls of active or inactive are those of the source. No cut-off for these calls is given here.

Columns and labels:
Format in all cases: functional
[1] = system: Radical scavenging activity; assay: Antioxidant activity assessed as DPPH radical scavenging activity at 80 uM after 30 mins
In short: (§1)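 DPPH scavenging: test sample in EtOH added to 0.1 M acetic acid buffer pH 5.5 plus 0.5 mM DPPH EtOH solution (stock); stood 30 min at room temperature; absorbance read at 517 nm, activity given as change in optical density. Standards alpha-tocopherol and L-cysteine.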

[2] = system: Radical scavenging activity; assay: Antioxidant activity assessed as DPPH radical scavenging activity at 40 uM after 30 mins; in short: as §1
[3] = system: Radical scavenging activity; assay: Antioxidant activity assessed as DPPH radical scavenging activity at 20 uM after 30 mins; in short: as §1
[4] = Antioxidant activity at 0.5 mM by ferric-thiocyanate method
In short: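 Linoleic acid peroxidation (ferric thiocyanate): sample (final 0.5 mM) with linoleic acid in EtOH/0.05 M phosphate buffer pH 7.0, kept dark at 40 °C for 5 days; aliquot diluted in 75% EtOH, ammonium thiocyanate and ferrous chloride in HCl added, absorbance at 500 nm read at 3 min. Control lacked compound; alpha-tocopherol and BHA standards.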

[5] = system: Radical scavenging activity; assay: Antioxidant activity assessed as DPPH radical scavenging activity at 10 uM after 30 mins; in short: as §1

Structure (SMILES)	deltaA [1]	deltaA [2]	deltaA [3]	Activity [4]	deltaA [5]
N[C@@H](CS)C(=O)O	0.754	0.355	0.161		
CC(C)c1cc2c(cc1O)[C@@]1(C)CCCC(C)(C)[C@@H]1CC2	0.255	0.153	0.081	Active	
COc1ccc(O)c(C(C)(C)C)c1.COc1ccc(O)cc1C(C)(C)C				Active	
Cc1c(C)c2c(c(C)c1O)CC[C@@](C)(CCC[C@H](C)CCC[C@H](C)CCCC(C)C)O2		0.934	0.471		0.252
